Reference: ChEMBL document CHEMBL4382238, “Synthesis of isatin based N1-alkylated 3-β-C-glycoconjugated-oxopropylidene oxindoles as potent antiplasmodial agents” (Eur J Med Chem, 2019)

Assays:
[1] = Cytotoxicity against African green monkey Vero cells measured after 72 hrs by resazurin assay; type: cell-based; conditions: chlorocebus sabaeus
Outline: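 VERO monkey kidney cells grown in MEM with 15% FBS under 5% CO2 at 37 °C. Cells exposed to serial drug dilutions for three days. 10% resazurin then added as viability marker. Fluorescence read at excitation 530 ± 25 nm and emission 590 ± 25 nm to calculate median cytotoxic concentration (CC50). Values are the average of at least duplicate determinations.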

Plasmodium falciparum [2] = assay: Antiplasmodial activity against chloroquine-resistant Plasmodium falciparum K1 asynchronous cultures infected in human erythrocytes after 72 hrs by SYBR green1 staining based fluorescence assay; type: functional, organism-based; conditions: K1, 72 h
Outline: (§1)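 Parasites kept in human erythrocytes at 5% hematocrit in RPMI-1640 (HEPES) with 0.5% AlbuMaxII, 0.2% glucose, bicarbonate, 15 µM hypoxanthine, 37 °C CO2. Two-fold serial dilutions spanning […]; asynchronous culture at 0.8-1% parasitaemia, 1% haematocrit; 72 h, 37 °C. Lytic buffer with SYBR Green (1x final), 2 h dark, RT; Ex 485/Em 535 nm. IC50 from DNA signal versus drug-free controls; at least duplicate determinations.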

[3] = Selectivity index, ratio of CC50 for African green monkey Vero cells to IC50 for chloroquine-sensitive Plasmodium falciparum 3D7 asynchronous cultures infected in human erythrocytes; type: toxicity, cell-based; conditions: read-out: Ratio CC50/IC50
[4] = Selectivity index, ratio of CC50 for African green monkey Vero cells to IC50 for chloroquine-resistant Plasmodium falciparum K1 asynchronous cultures infected in human erythrocytes; type: toxicity, cell-based; conditions: read-out: Ratio CC50/IC50
Plasmodium falciparum [5] = assay: Antiplasmodial activity against chloroquine-sensitive Plasmodium falciparum 3D7 asynchronous cultures infected in human erythrocytes after 72 hrs by SYBR green1 staining based fluorescence assay; type: functional, organism-based; conditions: 3D7, 72 h; outline: as §1

SMILES: CC(=O)OC[C@H]1O[C@@H](CC(=O)/C=C2\C(=O)N(CCc3ccccc3)c3ccccc32)[C@H](OC(C)=O)[C@@H](OC(C)=O)[C@@H]1OC(C)=O
- CC50 at 72 h [1]: 64.7 µM
- IC50 (Plasmodium falciparum [2]): 0.75 µM
- selectivity ratio [3]: 68.1
- selectivity ratio [4]: 86.2
- IC50 (Plasmodium falciparum [5]): 0.95 µM

SMILES: CC(=O)OC[C@H]1O[C@@H](CC(=O)/C=C2\C(=O)N(Cc3ccc(F)cc3)c3ccc(Cl)cc32)[C@H](OC(C)=O)[C@@H](OC(C)=O)[C@@H]1OC(C)=O
- CC50 at 72 h [1]: 107 µM
- IC50 (Plasmodium falciparum [2]): 0.25 µM
- selectivity ratio [3]: 335
- selectivity ratio [4]: 429
- IC50 (Plasmodium falciparum [5]): 0.32 µM

SMILES: CC(=O)OC[C@H]1O[C@@H](CC(=O)/C=C2\C(=O)N(Cc3ccccc3)c3ccc(Cl)cc32)[C@H](OC(C)=O)[C@@H](OC(C)=O)[C@@H]1OC(C)=O
- CC50 at 72 h [1]: 91.2 µM
- IC50 (Plasmodium falciparum [2]): 0.31 µM
- selectivity ratio [3]: 351
- selectivity ratio [4]: 294
- IC50 (Plasmodium falciparum [5]): 0.26 µM

SMILES: CC(=O)OC[C@H]1O[C@@H](CC(=O)CC2(O)C(=O)Nc3ccc(Cl)cc32)[C@H](OC(C)=O)[C@@H](OC(C)=O)[C@@H]1OC(C)=O (stereo partly drawn)
- IC50 (Plasmodium falciparum [2]): > 5 µM
- IC50 (Plasmodium falciparum [5]): > 5 µM

SMILES: CC(=O)OC[C@H]1O[C@@H](CC(=O)/C=C2\C(=O)N(Cc3ccccc3)c3ccccc32)[C@H](OC(C)=O)[C@@H](OC(C)=O)[C@@H]1OC(C)=O
- CC50 at 72 h [1]: 71.2 µM
- IC50 (Plasmodium falciparum [2]): 0.29 µM
- selectivity ratio [3]: 92.4
- selectivity ratio [4]: 245
- IC50 (Plasmodium falciparum [5]): 0.77 µM

SMILES: CC(=O)OC[C@H]1O[C@@H](CC(=O)CC2(O)C(=O)N(CCc3ccccc3)c3ccc(Cl)cc32)[C@H](OC(C)=O)[C@@H](OC(C)=O)[C@@H]1OC(C)=O (stereo partly drawn)
- IC50 (Plasmodium falciparum [2]): > 5 µM
- IC50 (Plasmodium falciparum [5]): > 5 µM

SMILES: CCCCN1C(=O)/C(=C\C(=O)C[C@@H]2O[C@H](COC(C)=O)[C@@H](OC(C)=O)[C@H](OC(C)=O)[C@H]2OC(C)=O)c2ccccc21
- CC50 at 72 h [1]: 126 µM
- IC50 (Plasmodium falciparum [2]): 1.84 µM
- selectivity ratio [3]: 48.1
- selectivity ratio [4]: 68.2
- IC50 (Plasmodium falciparum [5]): 2.61 µM

SMILES: CCCN1C(=O)C(O)(CC(=O)C[C@@H]2O[C@H](COC(C)=O)[C@@H](OC(C)=O)[C@H](OC(C)=O)[C@H]2OC(C)=O)c2cc(Cl)ccc21 (stereo partly drawn)
- IC50 (Plasmodium falciparum [2]): > 5 µM
- IC50 (Plasmodium falciparum [5]): > 5 µM

SMILES: CC(=O)OC[C@H]1O[C@@H](CC(=O)CC2(O)C(=O)N(Cc3ccc(F)cc3)c3ccccc32)[C@H](OC(C)=O)[C@@H](OC(C)=O)[C@@H]1OC(C)=O (stereo partly drawn)
- IC50 (Plasmodium falciparum [2]): > 5 µM
- IC50 (Plasmodium falciparum [5]): > 5 µM

SMILES: CC(=O)OC[C@H]1O[C@@H](CC(=O)CC2(O)C(=O)N(Cc3cccc(C)c3)c3ccc(Cl)cc32)[C@H](OC(C)=O)[C@@H](OC(C)=O)[C@@H]1OC(C)=O (stereo partly drawn)
- IC50 (Plasmodium falciparum [2]): > 5 µM
- IC50 (Plasmodium falciparum [5]): > 5 µM

SMILES: CCCN1C(=O)/C(=C\C(=O)C[C@@H]2O[C@H](COC(C)=O)[C@@H](OC(C)=O)[C@H](OC(C)=O)[C@H]2OC(C)=O)c2ccccc21
- CC50 at 72 h [1]: 125 µM
- IC50 (Plasmodium falciparum [2]): > 5 µM
- selectivity ratio [3]: 34.7
- selectivity ratio [4]: < 24.9
- IC50 (Plasmodium falciparum [5]): 3.59 µM

SMILES: CC(=O)OC[C@H]1O[C@@H](CC(=O)CC2(O)C(=O)N(Cc3ccc(F)cc3)c3ccc(Cl)cc32)[C@H](OC(C)=O)[C@@H](OC(C)=O)[C@@H]1OC(C)=O (stereo partly drawn)
- IC50 (Plasmodium falciparum [2]): 2.26 µM
- IC50 (Plasmodium falciparum [5]): 3.54 µM

SMILES: CC(=O)OC[C@H]1O[C@@H](CC(=O)/C=C2\C(=O)N(Cc3ccc(Br)cc3)c3ccccc32)[C@H](OC(C)=O)[C@@H](OC(C)=O)[C@@H]1OC(C)=O
- CC50 at 72 h [1]: 76.5 µM
- IC50 (Plasmodium falciparum [2]): 0.8 µM
- selectivity ratio [3]: 333
- selectivity ratio [4]: 95.7
- IC50 (Plasmodium falciparum [5]): 0.23 µM

SMILES: CC(=O)OC[C@H]1O[C@@H](CC(=O)/C=C2\C(=O)N(Cc3ccc(Br)cc3)c3ccc(Cl)cc32)[C@H](OC(C)=O)[C@@H](OC(C)=O)[C@@H]1OC(C)=O
- CC50 at 72 h [1]: 93.3 µM
- IC50 (Plasmodium falciparum [2]): 0.15 µM
- selectivity ratio [3]: 389
- selectivity ratio [4]: 622
- IC50 (Plasmodium falciparum [5]): 0.24 µM

SMILES: CC(=O)OC[C@H]1O[C@@H](CC(=O)/C=C2\C(=O)N(Cc3cccc(C)c3)c3ccc(Cl)cc32)[C@H](OC(C)=O)[C@@H](OC(C)=O)[C@@H]1OC(C)=O
- CC50 at 72 h [1]: 91 µM
- IC50 (Plasmodium falciparum [2]): 1.04 µM
- selectivity ratio [3]: 535
- selectivity ratio [4]: 87.5
- IC50 (Plasmodium falciparum [5]): 0.17 µM

SMILES: CCCN1C(=O)/C(=C\C(=O)C[C@@H]2O[C@H](COC(C)=O)[C@@H](OC(C)=O)[C@H](OC(C)=O)[C@H]2OC(C)=O)c2cc(Cl)ccc21
- CC50 at 72 h [1]: 95.5 µM
- IC50 (Plasmodium falciparum [2]): 0.4 µM
- selectivity ratio [3]: 81
- selectivity ratio [4]: 239
- IC50 (Plasmodium falciparum [5]): 1.18 µM

SMILES: CCCCN1C(=O)C(O)(CC(=O)C[C@@H]2O[C@H](COC(C)=O)[C@@H](OC(C)=O)[C@H](OC(C)=O)[C@H]2OC(C)=O)c2cc(Cl)ccc21 (stereo partly drawn)
- IC50 (Plasmodium falciparum [2]): > 5 µM
- IC50 (Plasmodium falciparum [5]): > 5 µM

SMILES: CC(=O)OC[C@H]1O[C@@H](CC(=O)/C=C2\C(=O)Nc3ccc(Cl)cc32)[C@H](OC(C)=O)[C@@H](OC(C)=O)[C@@H]1OC(C)=O
- CC50 at 72 h [1]: 122 µM
- IC50 (Plasmodium falciparum [2]): 2.52 µM
- selectivity ratio [3]: 45.5
- selectivity ratio [4]: 48.4
- IC50 (Plasmodium falciparum [5]): 2.68 µM

SMILES: CCCCN1C(=O)C(O)(CC(=O)C[C@@H]2O[C@H](COC(C)=O)[C@@H](OC(C)=O)[C@H](OC(C)=O)[C@H]2OC(C)=O)c2ccccc21 (stereo partly drawn)
- IC50 (Plasmodium falciparum [2]): > 5 µM
- IC50 (Plasmodium falciparum [5]): > 5 µM

SMILES: CC(=O)OC[C@H]1O[C@@H](CC(=O)/C=C2\C(=O)N(CCc3ccccc3)c3ccc(Cl)cc32)[C@H](OC(C)=O)[C@@H](OC(C)=O)[C@@H]1OC(C)=O
- CC50 at 72 h [1]: 93 µM
- IC50 (Plasmodium falciparum [2]): 0.94 µM
- selectivity ratio [3]: 845
- selectivity ratio [4]: 98.9
- IC50 (Plasmodium falciparum [5]): 0.11 µM

SMILES: CC(=O)OC[C@H]1O[C@@H](CC(=O)CC2(O)C(=O)N(Cc3ccc(Br)cc3)c3ccc(Cl)cc32)[C@H](OC(C)=O)[C@@H](OC(C)=O)[C@@H]1OC(C)=O (stereo partly drawn)
- IC50 (Plasmodium falciparum [2]): 4.81 µM
- IC50 (Plasmodium falciparum [5]): > 5 µM

SMILES: CC(=O)OC[C@H]1O[C@@H](CC(=O)CC2(O)C(=O)N(Cc3ccc(Br)cc3)c3ccccc32)[C@H](OC(C)=O)[C@@H](OC(C)=O)[C@@H]1OC(C)=O (stereo partly drawn)
- IC50 (Plasmodium falciparum [2]): > 5 µM
- IC50 (Plasmodium falciparum [5]): > 5 µM

SMILES: CC(=O)OC[C@H]1O[C@@H](CC(=O)CC2(O)C(=O)N(Cc3cccc(C)c3)c3ccccc32)[C@H](OC(C)=O)[C@@H](OC(C)=O)[C@@H]1OC(C)=O (stereo partly drawn)
- IC50 (Plasmodium falciparum [2]): > 5 µM
- IC50 (Plasmodium falciparum [5]): > 5 µM

SMILES: CC(=O)OC[C@H]1O[C@@H](CC(=O)CC2(O)C(=O)Nc3ccccc32)[C@H](OC(C)=O)[C@@H](OC(C)=O)[C@@H]1OC(C)=O (stereo partly drawn)
- IC50 (Plasmodium falciparum [2]): > 5 µM
- IC50 (Plasmodium falciparum [5]): > 5 µM

SMILES: CCCN1C(=O)C(O)(CC(=O)C[C@@H]2O[C@H](COC(C)=O)[C@@H](OC(C)=O)[C@H](OC(C)=O)[C@H]2OC(C)=O)c2ccccc21 (stereo partly drawn)
- IC50 (Plasmodium falciparum [2]): > 5 µM
- IC50 (Plasmodium falciparum [5]): > 5 µM

SMILES: CC(=O)OC[C@H]1O[C@@H](CC(=O)CC2(O)C(=O)N(CCc3ccccc3)c3ccccc32)[C@H](OC(C)=O)[C@@H](OC(C)=O)[C@@H]1OC(C)=O (stereo partly drawn)
- IC50 (Plasmodium falciparum [2]): > 5 µM
- IC50 (Plasmodium falciparum [5]): > 5 µM

SMILES: CC(=O)OC[C@H]1O[C@@H](CC(=O)/C=C2\C(=O)N(Cc3ccc(F)cc3)c3ccccc32)[C@H](OC(C)=O)[C@@H](OC(C)=O)[C@@H]1OC(C)=O
- CC50 at 72 h [1]: 119 µM
- IC50 (Plasmodium falciparum [2]): 1.19 µM
- selectivity ratio [3]: 253
- selectivity ratio [4]: 100
- IC50 (Plasmodium falciparum [5]): 0.47 µM

SMILES: CC(=O)OC[C@H]1O[C@@H](CC(=O)/C=C2\C(=O)Nc3ccccc32)[C@H](OC(C)=O)[C@@H](OC(C)=O)[C@@H]1OC(C)=O
- CC50 at 72 h [1]: 127 µM
- IC50 (Plasmodium falciparum [2]): > 5 µM
- selectivity ratio [3]: 29.8
- selectivity ratio [4]: < 25.4
- IC50 (Plasmodium falciparum [5]): 4.27 µM

SMILES: CC(=O)OC[C@H]1O[C@@H](CC(=O)CC2(O)C(=O)N(Cc3ccccc3)c3ccccc32)[C@H](OC(C)=O)[C@@H](OC(C)=O)[C@@H]1OC(C)=O (stereo partly drawn)
- IC50 (Plasmodium falciparum [2]): > 5 µM
- IC50 (Plasmodium falciparum [5]): > 5 µM

SMILES: CCCCN1C(=O)/C(=C\C(=O)C[C@@H]2O[C@H](COC(C)=O)[C@@H](OC(C)=O)[C@H](OC(C)=O)[C@H]2OC(C)=O)c2cc(Cl)ccc21
- CC50 at 72 h [1]: 88.9 µM
- IC50 (Plasmodium falciparum [2]): 0.22 µM
- selectivity ratio [3]: 494
- selectivity ratio [4]: 404
- IC50 (Plasmodium falciparum [5]): 0.18 µM

SMILES: CC(=O)OC[C@H]1O[C@@H](CC(=O)CC2(O)C(=O)N(Cc3ccccc3)c3ccc(Cl)cc32)[C@H](OC(C)=O)[C@@H](OC(C)=O)[C@@H]1OC(C)=O (stereo partly drawn)
- IC50 (Plasmodium falciparum [2]): > 5 µM
- IC50 (Plasmodium falciparum [5]): > 5 µM

SMILES: CC(=O)OC[C@H]1O[C@@H](CC(=O)/C=C2\C(=O)N(Cc3cccc(C)c3)c3ccccc32)[C@H](OC(C)=O)[C@@H](OC(C)=O)[C@@H]1OC(C)=O
- CC50 at 72 h [1]: 72.5 µM
- IC50 (Plasmodium falciparum [2]): 0.3 µM
- selectivity ratio [3]: 137
- selectivity ratio [4]: 242
- IC50 (Plasmodium falciparum [5]): 0.53 µM

SMILES: CCN(CC)CCCC(C)Nc1ccnc2cc(Cl)ccc12 (stereo not drawn) [CHLOROQUINE]
- CC50 at 72 h [1]: > 500 µM
